These results are taken from ChEMBL document CHEMBL1148494, “Comparison between 5,10,15,20-tetraaryl- and 5,15-diarylporphyrins as photosensitizers: synthesis, photodynamic activity, and quantitative structure-activity relationship modeling” (J Med Chem, 2006).

“And” between values parts separate entries of the source, which are not always exact repeats. Equal entries are not always repeated.

In the test the test system is HCT-116. The test is described as follows: Cytotoxicity against human HCT116 cell line. The class given is functional, cell-based. In short, it runs like this: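 HCT116 cells kept in DMEM, seeded at 5 × 10⁴ cells/mL, grown 48 h, then exposed to a range of PS concentrations for 24 h. PS medium swapped for PBS; visible light from a tungsten-halogen lamp for 2 h (22 mW/cm², 158.4 J/cm²). Then 24 h at 37 °C in drug-free medium. MTT 0.4 mg/mL final for 3 h; formazan in DMSO read at 570 nm. IC50 by nonlinear regression, mean of three replicates ± SE.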
With `C1=Cc2cc3ccc([nH]3)c(-c3ccccc3)c3ccc(cc4nc(cc1n2)C=C4)[nH]3`, the IC50 – broadly, the point on the concentration scale where inhibition reaches its midpoint – is 0.00123 µg/mL and 3.2 nM.
Under `C1=Cc2nc1cc1ccc([nH]1)c(-c1ccccc1)c1nc(cc3ccc([nH]3)c2-c2ccccc2)C=C1` stands 0.00263 µg/mL and 5.66 nM; under `COc1cc(-c2c3nc(cc4ccc(cc5nc(cc6ccc2[nH]6)C=C5)[nH]4)C=C3)cc(OC)c1OC`, 0.00229 µg/mL and 4.8 nM.
For `Oc1ccc(-c2c3nc(cc4ccc([nH]4)c(-c4ccccc4)c4nc(cc5ccc2[nH]5)C=C4)C=C3)cc1` the value was 0.00335 µg/mL and 7.01 nM; for `COc1ccc(-c2c3nc(cc4ccc([nH]4)c(-c4ccc(OC)cc4)c4nc(cc5ccc2[nH]5)C=C4)C=C3)cc1`, 0.0274 µg/mL and 52.5 nM; for `C1=Cc2nc1cc1ccc([nH]1)c(-c1ccccc1)c1ccc(cc3nc(c2-c2ccccc2)CC3)[nH]1`, 0.00151 µg/mL and 3.26 nM.
`COc1cc(-c2c3nc(cc4ccc([nH]4)c(-c4cc(OC)c(OC)c(OC)c4)c4ccc(cc5nc2C=C5)[nH]4)C=C3)cc(OC)c1OC`: the IC50 is 0.00632 µg/mL and 9.84 nM.
Consider `Oc1cccc(-c2c3nc(cc4ccc([nH]4)c(-c4cccc(O)c4)c4nc(cc5ccc2[nH]5)C=C4)C=C3)c1`, for which the IC50 is 0.00351 µg/mL and 7.09 nM.
As for `Oc1cc(-c2c3nc(c(-c4ccccc4)c4ccc([nH]4)c(-c4ccccc4)c4nc(c(-c5ccccc5)c5ccc2[nH]5)C=C4)C=C3)cc(O)c1O`, the IC50 is 0.0353 µg/mL and 53.3 nM.
For `Oc1cccc(-c2c3nc(cc4ccc([nH]4)c(-c4ccccc4)c4nc(cc5ccc2[nH]5)C=C4)C=C3)c1`, the IC50 was 0.00051 µg/mL and 1.06 nM.
`COc1cccc(-c2c3nc(cc4ccc([nH]4)c(-c4ccccc4)c4nc(cc5ccc2[nH]5)C=C4)C=C3)c1`: the IC50 was 0.00293 µg/mL and 5.94 nM.
Under `COc1ccc(-c2c3nc(c(-c4ccccc4)c4ccc([nH]4)c(-c4ccccc4)c4nc(c(-c5ccccc5)c5ccc2[nH]5)C=C4)C=C3)cc1` stands 0.894 µg/mL and 1.39 µM; under `Oc1cc(-c2c3nc(cc4ccc([nH]4)c(-c4ccccc4)c4nc(cc5ccc2[nH]5)C=C4)C=C3)cc(O)c1O`, 0.00497 µg/mL and 9.75 nM.
For `COc1ccc(-c2c3nc(cc4ccc(cc5nc(cc6ccc2[nH]6)C=C5)[nH]4)C=C3)cc1` the value was 0.00077 µg/mL and 1.85 nM; for `Oc1cccc(-c2c3nc(c(-c4ccccc4)c4ccc([nH]4)c(-c4ccccc4)c4nc(c(-c5ccccc5)c5ccc2[nH]5)C=C4)C=C3)c1`, 0.217 µg/mL and 344 nM.
For `Oc1ccc(-c2c3nc(c(-c4ccccc4)c4ccc([nH]4)c(-c4ccccc4)c4nc(c(-c5ccccc5)c5ccc2[nH]5)C=C4)C=C3)cc1` the value was 0.145 µg/mL and 230 nM; for `COc1cccc(-c2c3nc(cc4ccc([nH]4)c(-c4cc(OC)c(OC)c(OC)c4)c4nc(cc5ccc2[nH]5)C=C4)C=C3)c1`, 0.00921 µg/mL and 15.8 nM.
For `COc1cccc(-c2c3nc(cc4ccc([nH]4)c(-c4cccc(OC)c4)c4nc(cc5ccc2[nH]5)C=C4)C=C3)c1`, the IC50 is 0.0129 µg/mL and 24.7 nM.
Under `COc1cc(-c2c3nc(c(-c4ccccc4)c4ccc([nH]4)c(-c4ccccc4)c4nc(c(-c5ccccc5)c5ccc2[nH]5)C=C4)C=C3)cc(OC)c1OC` stands 0.709 µg/mL and 1.01 µM.
Under `COc1ccc(-c2c3nc(cc4ccc([nH]4)c(-c4ccccc4)c4nc(cc5ccc2[nH]5)C=C4)C=C3)cc1` stands 0.00606 µg/mL and 12.3 nM.
For `COc1cc(-c2c3nc(cc4ccc([nH]4)c(-c4ccccc4)c4nc(cc5ccc2[nH]5)C=C4)C=C3)cc(OC)c1OC` the value was 0.00428 µg/mL and 7.75 nM; for `COc1ccc(-c2c3nc(cc4ccc([nH]4)c(-c4cc(OC)c(OC)c(OC)c4)c4nc(cc5ccc2[nH]5)C=C4)C=C3)cc1`, 0.00903 µg/mL and 15.5 nM.
For `COc1cccc(-c2c3nc(c(-c4ccccc4)c4ccc([nH]4)c(-c4ccccc4)c4nc(c(-c5ccccc5)c5ccc2[nH]5)C=C4)C=C3)c1`, the IC50 is 0.0998 µg/mL and 155 nM.
For `COc1ccc(-c2c3nc(c(-c4ccc(OC)cc4)c4ccc([nH]4)c(-c4cc(OC)c(OC)c(OC)c4)c4nc(c(-c5ccc(OC)cc5)c5ccc2[nH]5)C=C4)C=C3)cc1` the value was > 1.5 µg/mL and > 1.89 µM; for `Oc1cccc(-c2c3nc(c(-c4cccc(O)c4)c4ccc([nH]4)c(-c4cccc(O)c4)c4nc(c(-c5cccc(O)c5)c5ccc2[nH]5)CC4)C=C3)c1` [TEMOPORFIN], 0.00517 µg/mL and 7.6 nM.
